The text below walks through data of ChEMBL document CHEMBL1127411, “Chemical and biological evaluation of hydrolysis products of cyclophosphamide” (J Med Chem, 1994).

Data set [1] is described as follows: The half life at a physiological pH.
A short description of data set [2]: Lethal dose was evaluated after single intraperitoneal injection in mice. The data set is classed as toxicity, organism-based. The following applies: mouse, in vivo, ip. The procedure, abridged: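 Male CD2F1 mice, 6–8 weeks old, two per dose group, single ip injection. Observed 28 days for lethality and clinical signs of toxicity; approximate LD₅₀ estimated from deaths.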

Data set [3] is described as follows: The half life at a pH 1.2. Particulars: buffer.
Data set [4] is described as follows: Antitumor efficacy evaluated after single intraperitoneal dose of 215 mg/kg; NE = No effect. The arrangement: dose 215 mg/kg. Format: functional, organism-based. The method in brief:
(§1)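 Male CD2F1 mice, six per group, inoculated ip with 10⁶ freshly harvested P388 cells in 0.2 mL phosphate-buffered saline. Test substance given ip either once on day 1 or daily on days 1–4; controls received solvent. Median survival time recorded per group; increase of life span expressed as percentage of control.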

Data set [5] in a line: Antitumor efficacy evaluated after single intraperitoneal dose of 68.1 mg/kg on consecutive days; NE = No effect. Format: functional, organism-based. Also on record: dose 68.1 mg/kg. The procedure, abridged:
as §1

Data set [6] in a line: Antitumor efficacy evaluated after fractionated dose of 4*100 mg/kg; NE = No effect. The data set is classed as functional, organism-based. The method in brief:
as §1

Data set [7] can be described thus: Antitumor efficacy evaluated after single dose of 316 mg/kg; NE = No effect. The data set is classed as functional, organism-based. Also on record: dose 316 mg/kg. The procedure, abridged:
as §1

Active and inactive are the calls of the source. No cut-off for these calls is given here.

Consider `O=P1(N(CCCl)CCCl)NCCCO1` (stereo not given) [CYCLOPHOSPHAMIDE ANHYDROUS], for which the results for the half-life in data set [1] and in data set [3] were 158 h and 33.6 h, respectively. Also, the LD50 in data set [2] is 620 mg/kg.

In the case of `O=P(O)(O)OCCCNCCNCCCl`, in data set [2], the LD50 was 700 mg/kg. The Efficacy result in data set [4] and in data set [5] was “inactive” in each case.

Take `O=P1(O)OCCCNCCN1CCCl`: the Efficacy entry in data set [6] and in data set [7] was “inactive” throughout. In data set [2], this compound registered an LD50 of 1000 mg/kg.

In turn, `NCCCOP(=O)(O)O` showed an LD50 in data set [2] of 1000 mg/kg.
